# Compounds with a hit are over-represented: about 3.6% of the library has one in this group of screens.
# Measles CPE – compounds protecting cells from measles virus cytopathic effect, primary screen, measles RdRp inhibitor project, single point, MLSMR library, absorbance. protection (pct of control), % at 4 µM. Measles virus-infected cells, CPE protection. AID 841, 2007. 140,000 tested, 1.5% active; in the data active means protection mostly above about 24%, no sharp cut-off; inactive means mostly below about 26%
# Yeast growth inh – growth inhibitors of yeast BB579 in restrictive medium, primary screen, yeast lifespan-shortening project, S. cerevisiae; AID 804, 2007; OD615, 48 h; inhibition, % at 10 µM; 140,000 tested, 0.51% active;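 active means inhibition above a set limit, 3 SD over the mean compound inhibition, cut at about 44% in these data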
#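 Test system: Saccharomyces cerevisiae DeaD strain BB579, replicative lifespan model yeast | Buffer or medium: Restrictive CSMM-D medium | Doses: One dose, 10 µM compound with 0.25% DMSO | Incubation: 48 h exposure, 30 °C | Detection: Culture absorbance at 615 nm | Control set: Amphotericin B at 10 µg/mL as positive control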
# RAM inhibit – inhibitors of the yeast RAM network, primary screen, dse1pr::URA3 reporter, 5-FOA selection | S. cerevisiae dse1pr::URA3 reporter, 5-FOA growth OD615, 2 d; analog-sensitive cbk1-as2 kinase mutant strain | inhibition, % at 50 µM | 190,000 tested, 1.8% active | AID 868, 2007;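 active means inhibition above a set limit, 3 SD over mean compound inhibition, cut at about 8.4% in these data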;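 further: 0% = DMSO-only wells with no growth and 100% = 10 µM 1-NA-PP1 full growth; inhibition rescues growth on 5-FOA so higher OD means more RAM inhibition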
# Yeast life ext – compounds extending yeast replicative lifespan, primary screen, S. cerevisiae, OD615; inhibition of the nicotinamide effect, % at 10 µM; S. cerevisiae growth with nicotinamide; deaD strain in restrictive glucose medium; 130,000 tested, 0.68% active;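 active means inhibition above a set limit, placed 3 SD over the median of all compounds, cut at about 26% in these data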;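 further: 0% = nicotinamide-treated wells and 100% = cells grown without nicotinamide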
#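 Assay system: DeaD-strain S. cerevisiae. Medium: CSMM-D glucose medium, restrictive. Reagent: nicotinamide, 1.5 mM, co-present with compound. Compound: 10 µM single point, 0.25% DMSO. Schedule: culture preincubation 4 h, compound exposure 48 h, both 30 °C. Detection: absorbance at 615 nm.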
# RAM 5-FOA – 5-FOA growth of efflux-deficient control yeast, dose response, counter-screen for RAM network inhibitor project, S. cerevisiae, OD615 | shares compounds with RAM inhibit | max inhibition, % | S. cerevisiae efflux-deficient reporter strain, 5-FOA growth OD615, 2 days | 1,200 tested, under 10 active; call rule not given here;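 further: plate controls were vehicle for no effect and reference inhibitor for full effect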
# * hit, by the source's call; . = no result given.
SMILES,Measles CPE,Yeast growth inh,RAM inhibit,Yeast life ext,RAM 5-FOA
CC(=O)c1cccc(NC(=O)COC(=O)c2n[nH]c3ccccc23)c1,.,.,1,.,.
CCOc1ccccc1CNCCOC,.,.,-1,.,.
CC(C)SCCCCOc1ccc2ccccc2c1,12,-58,12*,-13,3
CCOC(=O)c1cnc2c(C#N)cnn2c1N,.,.,3,.,.
CCOC(=O)c1c(-c2ccc(OC)cc2)csc1NC(=O)CSc1ccccc1,6,-26,15*,-2,3
N#Cc1ccsc1NC(=O)COC(=O)CCCSc1nc2ccccc2s1,4,-53,15*,-13,3
C=CCn1c(COc2ccc3c(c2)CCCC3)nnc1SCC(=O)Nc1cccc(SC)c1,10,-17,15*,-9,4
Cc1cnc(NC(=O)c2c(O)c3cccc4c3n(c2=O)CCC4)s1,3,-14,0,10,.
COC(=O)c1ccc(-c2ncc(-c3cccc4ccccc34)o2)cc1,6,-13,13*,.,2
CCOc1ccc2nc(NC(=O)CSc3nc(-c4ccccc4)c(C#N)c(=O)[nH]3)sc2c1,.,.,14*,.,4
COc1ccnc(N2CCN(c3ccc(Cl)cc3)CC2)c1C#N,6,-14,14*,-11,4
Cc1nn(Cc2cccc(F)c2)c(C)c1NC(=O)c1c(Cl)cnn1C,12,-12,2,-3,.
CC(=O)c1ccc(OCc2ccc(Oc3c(Cl)cccc3[N+](=O)[O-])cc2)cc1,22,-14,13*,5,1
O=S1(=O)C=C(Oc2ccc3ccccc3c2)c2ccccc21,66*,-4,2,-14,.
Cc1onc(-c2c(Cl)cccc2Cl)c1C(=O)c1c[nH]c(C(=O)NCC2CCCO2)c1 (configuration not stated),.,.,3,.,.
O=C(COC(=O)c1cc[n+]([O-])cc1)Nc1ccc(F)c([N+](=O)[O-])c1,3,-35,0,2,.
O=C(/C=C/c1ccc(-c2ccccc2[N+](=O)[O-])o1)c1ccccc1,21,-33,16*,-6,4
CCOC(=O)c1c(NC(=O)CSc2nncs2)sc(C)c1-c1ccccc1,4,-51,13*,2,4
COc1ccc(S(=O)(=O)Nc2cccc(S(=O)(=O)N3CCCCCC3)c2)cc1,5,-29,14*,6,5
CCOc1cc(/C=N\NC(=O)Cn2nnc3ccccc32)ccc1O,.,.,1,.,.
CSC1=N/C(=C\c2cccc(F)c2)C(=O)S1,13,-42,5,4,.
O=c1c(Cl)c(NCc2ccccc2)cnn1C12CC3CC(CC(C3)C1)C2,4,-46,1,7,.
O=C(/C=C/c1ccc2c(c1)OCO2)NCCSCc1ccc(Cl)cc1Cl,3,-27,12*,-9,3
COCCN(C(=O)CSc1nnc(-c2cccc(OC)c2)n1C)c1c(N)n(Cc2ccccc2)c(=O)[nH]c1=O,.,.,1,.,.
FC(F)(F)c1cccc(NC(=S)NC(c2ccccc2)c2ccccc2)c1,24,-42,16*,12,4
SMILES,Measles CPE,Yeast growth inh,RAM inhibit,Yeast life ext,RAM 5-FOA
Cc1c(C=O)c2ccccc2n1CC(=O)NC(C)c1ccccc1 (configuration not stated),.,.,0,.,.
CC(C)CNC(=O)C(=O)NNC(=O)c1ccco1,.,.,1,.,.
CC(=C\c1ccccc1)/C=C1/SC(=S)N(C(C(=O)O)C(C)C)C1=O (configuration not stated),.,.,21*,.,4
CC(CCc1ccccc1)NC(=O)CNC(=S)N(Cc1cccs1)C1CCCC1 (configuration not stated),.,.,12*,.,5
CCOC(=O)CSc1nc(-c2ccccc2)nc2ccc(F)cc12,12,-44,13*,6,3
Cn1c(=O)n(C)c2cc(/C=C3/SC(=O)N(CC(=O)N4CCOCC4)C3=O)ccc21,8,-14,2,-1,.
COC(=O)c1c(NC(=O)c2ccc(C)cc2)sc(Cc2ccccc2)c1C,0,-23,14*,1,4
Cc1ccc(C)c(NS(=O)(=O)c2ccc(OCC(=O)NCc3ccco3)cc2)c1,13,-42,4,-9,.
O=C1c2ccccc2C(=O)N1CSc1nnnn1-c1ccccc1,17,-28,1,-10,.
CC(C)N1CCN(Cc2coc3ccccc3c2=O)CC1CCO (configuration not stated),.,.,1,.,.
COc1ccc(C(=O)Nc2cc(OCc3ccccc3)c(Cl)cc2Cl)cc1,11,-25,15*,-1,2
CC(=O)C1C(c2ccc(Br)cc2)C2C(C)=NN=C2CC1(C)O (configuration not stated),10,-13,1,1,.
CCOCCCNC(=O)c1ccc(OC)cc1,27,-7,0,-10,.
Cc1ccc(S(=O)(=O)NCc2ccncc2)cc1,11,-25,1,6,.
Cc1ccc(N=c2oc3cc(O)ccc3cc2C(N)=O)cc1,5,-59,27*,-2,1
CCOc1cc(/C=C(/C#N)c2ccc(F)cc2)ccc1OCc1ccc(C(=O)O)o1,18,-23,6,-10,.
COc1ccccc1CNC(=O)CN(CCc1ccccc1)S(C)(=O)=O,.,.,0,.,.
O=C(COC(=O)CC(c1ccccc1)c1ccccc1)NCc1ccc(Cl)cc1,14,-36,13*,4,4
CCOC(=O)Cn1cnc2sc(C(=O)OC)c(C)c2c1=O,.,.,0,.,.
COc1cccc(COC(=O)c2nn(-c3ccccc3)nc2N)c1,.,.,9.7*,.,.
Cc1nn(C(=O)c2nn(C)cc2[N+](=O)[O-])c(C)c1Br,.,.,-1,.,.
CCOC(=O)c1c(NC(=O)c2ccccc2Cl)sc2c1CCc1ccccc1-2,6,-45,7,-4,.
O=C(Cc1cccs1)N1CCN(c2nc(-c3ccc(Cl)cc3)cs2)CC1,2,-66,14*,2,1
CCCCCCOC(=O)c1ccc(NC(=O)c2cc(OC)c(OC)c(OC)c2Br)cc1,3,-22,11*,1,4
CCCCc1ccc(-c2csc(/C(C#N)=C/c3ccc(C)o3)n2)cc1,1,-21,13*,5,8
Cc1cccc(C(=O)Nc2cccc(OC(=O)c3cccc(C)c3)c2)c1,1,-22,14*,-12,5
CCSc1ccc(-c2nn(-c3ccccc3)cc2/C=C(/C#N)C(=O)NCCCOC)cc1,4,-10,17*,10,5
Cc1nnc(SCC(=O)Nc2ccc3c(c2)OCO3)n(N)c1=O,.,.,1,.,.

# From PubChem
